Data taken from ChEMBL document CHEMBL1153564 (Antimicrob Agents Chemother, 2008).
≈ marks a conversion by molar mass, not a printed value. Calls of active or inactive are those of the source. The calls are words filed in the database; no cut-off is given here. Starred links: 1 amine or outer side, 2 acyl side, 3 side chain; linkers in the order of their positions; H or OH if unused. Positions of bridges follow the written chain, without caps; N, C: chain ends. Non-standard residues stand in square brackets, D forms with d. Residues, ends and D or L forms follow the SMILES beside them. *: point of attachment. pTerphenylCO(4''-OnC5H11) = CCCCCOc1ccc(-c2ccc(-c3ccc(C(=O)*)cc3)cc2)cc1; Orn(4R-OH,5R-OH) = O=C([C@H](C[C@@H](O)[C@@H](O)N[*:3])N[*:1])[*:2]; hTyr(3S-OH,4S-OH) = N[C@H](C(=O)O)[C@H](O)[C@@H](O)c1ccc(O)cc1; Pro(3S-OH,4S-Me) = C[C@H]1CN[C@H](C(=O)O)[C@H]1O; Hyp = O=C(O)[C@@H]1C[C@@H](O)CN1

Columns and labels:
Nakaseomyces glabratus [1] = assay: Antifungal activity against Candida glabrata 5376 infected in neutropenic ICR/Swiss mouse candidiasis model assessed as dose required for 1-log10 reduction in […] per kidney administered intraperitoneally every 48 hrs up to 4 days measured per 96 hrs; type: functional
Summary of the method: (§1)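 Neutropenic ICR/Swiss mice infected i.v. with the strain; therapy began 2 h later. Total doses of 1.25–320 mg/kg/96 h were given i.p. as 1, 2, 4 or 6 doses (q96h, q48h, q24h, q16h), three mice per regimen. Kidney CFU were counted after 4 days. Effect is the change from untreated controls at the end of therapy.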

Nakaseomyces glabratus [2] = assay: Antifungal activity against Candida glabrata 5376 infected in neutropenic ICR/Swiss mouse candidiasis model assessed as […] burden per kidney administered intraperitoneally once every 96 hrs measured per 96 hrs; type: functional; settings: Nakaseomyces glabratus, 5376, Kidney, ip; summary of the method: as §1
Nakaseomyces glabratus [3] = assay: Antifungal activity against Candida glabrata 5376 infected in neutropenic ICR/Swiss mouse candidiasis model assessed as dose required for 1-log10 reduction in […] per kidney administered intraperitoneally once every 96 hrs measured per 96 hrs; type: functional; summary of the method: as §1
Candida albicans [4] = assay: Antifungal activity against Candida albicans K-1 infected in neutropenic ICR/Swiss mouse candidiasis model assessed as reduction of […] in kidney at 5 mg/kg, ip administered 2 hrs postinfection as single dose measured within 1 to 4 hrs post dosing by time-kill assay; type: functional, organism-based; design: dose 5 mg/kg
Summary of the method: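 Single ip dose (20, 5 or 1.25 mg/kg) given 2 h after iv infection of neutropenic mice with K-1. Three treated and three control mice were sampled at intervals over 96 h for kidney CFU. PAFE is the time for treated burden to rise 1 log10 after serum levels fall below MIC, minus the same time in controls. Free drug was taken as 1%.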

Nakaseomyces glabratus [5] = assay: Antifungal activity against Candida glabrata 570 infected in neutropenic ICR/Swiss mouse candidiasis model assessed as dose required to maintain […] of 1.83 +/- 0.54 log10CFU per kidney administered intraperitoneally every 24 hrs up to 4 days measured per 24 hrs; type: functional
Nakaseomyces glabratus [6] = assay: Antifungal activity against Candida glabrata 5376 infected in neutropenic ICR/Swiss mouse candidiasis model assessed as suppression of fungal regrowth at 5 mg/kg, ip administered 2 hrs postinfection as single dose by time-kill assay; type: functional, organism-based; design: dose 5 mg/kg
Summary of the method: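 Neutropenic mice were infected i.v. and 2 h later given a single i.p. dose (1.25, 5 or 20 mg/kg). Groups of three treated and three control mice were killed at intervals over 96 h, and kidney CFU were counted on SDA (limit 100 CFU/ml). The post-antifungal effect is t − c: the time for a 1 log10 CFU/kidney increase once serum levels fall below the MIC in treated mice, minus the same time in controls.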

Candida albicans [7] = assay: Antifungal activity against Candida albicans K-1 infected in neutropenic ICR/Swiss mouse candidiasis model assessed as dose required for 1-log10 reduction in […] per kidney administered intraperitoneally every 16 hrs up to 4 days measured per 96 hrs; type: functional
Summary of the method: (§2)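 Neutropenic mice were infected iv with C. albicans K-1 2 h before therapy. Total doses of 1.25, 5, 20, 80 and 320 mg/kg/96 h were split into 1, 2, 4 or 6 ip doses (q96h, q48h, q24h, q16h), three mice per regimen. Effect is the log10 CFU/kidney relative to untreated controls at 96 h. Static and 1-log doses were taken from a Hill model fit.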

Candida albicans [8] = assay: Antifungal activity against Candida albicans K-1 infected in neutropenic ICR/Swiss mouse candidiasis model assessed as […] burden per kidney administered intraperitoneally every 48 hrs up to 4 days measured per 96 hrs; type: functional; settings: K-1, Kidney, ip; summary of the method: as §2
Candida albicans [9] = assay: Antifungal activity against Candida albicans 98-210 infected in neutropenic ICR/Swiss mouse candidiasis model assessed as dose required for 1-log10 reduction in […] per kidney administered intraperitoneally every 24 hrs up to 4 days measured per 24 hrs; type: functional
Summary of the method: (§3)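 Neutropenic mice (cyclophosphamide sc on days −4, −1 and +2) were infected iv 2 h before therapy. Five total doses from 0.078 to 20 mg/kg/24 h were given ip q24h for 4 days, three mice per regimen. Kidney CFU were measured at the end of therapy. Static and 1-log-kill doses were derived from a Hill sigmoid dose-effect fit.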

Nakaseomyces glabratus [10] = assay: Antifungal activity against Candida glabrata 32930 infected in neutropenic ICR/Swiss mouse candidiasis model assessed as dose required for 1-log10 reduction in […] per kidney administered intraperitoneally every 24 hrs up to 4 days measured per 24 hrs; type: functional; summary of the method: as §3
Candida albicans [11] = assay: Antifungal activity against Candida albicans K-1 infected in neutropenic ICR/Swiss mouse candidiasis model assessed as […] burden per kidney administered intraperitoneally once every 96 hrs measured per 96 hrs; type: functional; settings: K-1, Kidney, ip; summary of the method: as §2
Nakaseomyces glabratus [12] = assay: Antifungal activity against Candida glabrata 5376 infected in neutropenic ICR/Swiss mouse candidiasis model assessed as dose required for 1-log10 reduction in […] per kidney administered intraperitoneally every 16 hrs up to 4 days measured per 96 hrs; type: functional; summary of the method: as §1
Nakaseomyces glabratus [13] = assay: Antifungal activity against Candida glabrata 33609 assessed as partial growth inhibition after 24 hrs by CLSI end point method; type: functional; settings: Nakaseomyces glabratus, 33609, 24 h
Summary of the method: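 CLSI M27-A2 broth dilution. Two end points read against the drug-free control well: partial inhibition (CLSI end point) and complete inhibition. Run in duplicate on four separate occasions; value is the mean. Drug stock in DMSO, diluted in 0.9% NaCl.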

Nakaseomyces glabratus [14] = assay: Antifungal activity against Candida glabrata 35315 assessed as partial growth inhibition after 24 hrs by CLSI end point method; type: functional; settings: Nakaseomyces glabratus, 35315, 24 h
Summary of the method: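 Two end points were read against the drug-free control well: partial growth inhibition (the CLSI end point) and complete inhibition. Run in duplicate on four separate occasions; the value is the mean. Drug stock was made in DMSO and diluted in 0.9% NaCl.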

Nakaseomyces glabratus [15] = assay: Antifungal activity against Candida glabrata 5592 infected in neutropenic ICR/Swiss mouse candidiasis model assessed as fungal count per kidney administered 2 hrs postinfection measured up to 48 hrs; type: functional
Summary of the method: (§4)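 Female ICR/Swiss mice (23–27 g) made neutropenic with cyclophosphamide s.c. (150 mg/kg day −4, 100 mg/kg day −1, 100 mg/kg day +2). Infected by tail vein with 0.1 ml inoculum (~6.1 log10 CFU/ml). Kidneys of untreated mice were homogenised and plated on SDA for 24 h at 35°C. Growth over 48 h is given as log10 CFU/kidney.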

Nakaseomyces glabratus [16] = assay: Antifungal activity against Candida glabrata 37661 infected in neutropenic ICR/Swiss mouse candidiasis model assessed as fungal count per kidney administered 2 hrs postinfection measured up to 48 hrs; type: functional; summary of the method: as §4
[17] = Elimination half life in serum of neutropenic ICR/Swiss mouse candidiasis model at 20 mg/kg, ip by reverse-phase high-pressure liquid chromatography; type: ADME, organism-based; design: dose 20 mg/kg, route intraperitoneal; settings: read-out: beta t1/2 (converted)
Summary of the method: (§5)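 Infected neutropenic ICR/Swiss mice given single ip doses (5, 20 or 80 mg/kg; 0.2 ml); serum from three isoflurane-anaesthetised mice at 1, 4, 8, 12, 24 and 48 h, stored at −80°C, assayed by reverse-phase HPLC with fluorescence detection, loratadine internal standard, linear 10–50,000 ng/ml. Noncompartmental analysis; half-life by nonlinear least squares.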

Mus musculus = assay: Cmax in serum of neutropenic ICR/Swiss mouse candidiasis model at 5 mg/kg, ip up to 4 hrs by reverse-phase high-pressure liquid chromatography; type: ADME, organism-based; design: dose 5 mg/kg, route intraperitoneal; settings: in vivo; summary of the method: as §5
[18] = Elimination half life in serum of neutropenic ICR/Swiss mouse candidiasis model at 5 mg/kg, ip by reverse-phase high-pressure liquid chromatography; type: ADME, organism-based; design: dose 5 mg/kg, route intraperitoneal; settings: read-out: beta t1/2 (converted); summary of the method: as §5

Molecule `CCCCCOc1ccc(-c2ccc(-c3ccc(C(=O)N[C@H]4C[C@@H](O)[C@@H](O)NC(=O)[C@@H]5[C@@H](O)[C@@H](C)CN5C(=O)[C@H]([C@@H](C)O)NC(=O)[C@H]([C@H](O)[C@@H](O)c5ccc(O)cc5)NC(=O)[C@@H]5C[C@@H](O)CN5C(=O)[C@H]([C@@H](C)O)NC4=O)cc3)cc2)cc1` [ANIDULAFUNGIN] ({pTerphenylCO(4''-OnC5H11)}-[Orn(4R-OH,5R-OH)]T[Hyp][hTyr(3S-OH,4S-OH)]T[Pro(3S-OH,4S-Me)]; lactam 1-C) has an Activity (Nakaseomyces glabratus [1]) of 27.4 mg/kg, an ED50 (Nakaseomyces glabratus [2]) of 8.12 mg/kg and an Activity (Nakaseomyces glabratus [3]) of 16.6 mg/kg. The Activity (Candida albicans [4]) was “Active”, the Activity (Nakaseomyces glabratus [5]) was 1.97 mg/kg and the Activity (Nakaseomyces glabratus [6]) was “Active”. It also gave an Activity (Candida albicans [7]) of 38.3 mg/kg, an ED50 (Candida albicans [8]) of 3.14 mg/kg and an Activity (Candida albicans [9]) of 13 mg/kg. The Activity (Nakaseomyces glabratus [10]) was 3.31 mg/kg, the ED50 (Candida albicans [11]) was 2.13 mg/kg and the Activity (Nakaseomyces glabratus [12]) was 56.7 mg/kg. It also gave an MIC (Nakaseomyces glabratus [13]) of 0.03 mg/L (≈ 0.0263 µM), an MIC (Nakaseomyces glabratus [14]) of 0.25 mg/L (≈ 0.219 µM) and a log10cfu (Nakaseomyces glabratus [15]) of 2.1. For the same molecule, the log10cfu (Nakaseomyces glabratus [16]) was 0.96, the half-life [17] was 14.7 h and the Cmax (Mus musculus) was 4.3 µg/mL. The half-life [18] was 14.8 h.
